In brackets after ≈: the same amount, converted by molar mass. Activity calls are given as the source filed them. The calls are words filed in the database; no cut-off is given here.
Key:
[1] = tested on: Pseudomonas aeruginosa; assay: Antibacterial activity against Pseudomonas aeruginosa DK101 containing pAU48 expressing oprD after 14 to 16 hrs by broth dilution method; type: functional
[2] = tested on: Pseudomonas aeruginosa; assay: Antibacterial activity against Pseudomonas aeruginosa T2095 after 14 to 16 hrs by broth dilution method; type: functional
[3] = tested on: Pseudomonas aeruginosa; assay: Antibacterial activity against Pseudomonas aeruginosa T15464 after 14 to 16 hrs by broth dilution method; type: functional
Procedure, shortened: (§1)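 CLSI broth dilution in cation-adjusted Mueller-Hinton broth with serial twofold dilutions, with or without spermine or spermidine added. Overnight cultures were diluted in saline to OD600 0.1–0.12, and about 10^5 CFU were inoculated. Incubation was 14–16 h at 37°C. MIC was confirmed in three independent experiments. E. coli acrA mutants were tested with 1 mM spermine; P. aeruginosa isolates with 1 mM spermine or 20 mM spermidine.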

[4] = tested on: Staphylococcus aureus; assay: Antibacterial activity against Staphylococcus aureus Mu50 after 14 to 16 hrs by broth dilution method; type: functional
[5] = tested on: Escherichia coli; assay: Antibacterial activity against Escherichia coli C921-61 after 14 to 16 hrs by broth dilution method; type: functional
[6] = tested on: Pseudomonas aeruginosa; assay: Antibacterial activity against streptomycin-resistant Pseudomonas aeruginosa DK100 after 14 to 16 hrs by broth dilution method; type: functional; procedure, shortened: as §1
[7] = tested on: Pseudomonas aeruginosa; assay: Antibacterial activity against Pseudomonas aeruginosa F4980 after 14 to 16 hrs by broth dilution method; type: functional; procedure, shortened: as §1
[8] = tested on: Pseudomonas aeruginosa; assay: Antibacterial activity against Pseudomonas aeruginosa M38100A after 14 to 16 hrs by broth dilution method; type: functional
[9] = tested on: Escherichia coli; assay: Antibacterial activity against Escherichia coli N43 acrA mutant assessed as inhibition of AcrAB efflux pump after 14 to 16 hrs by broth dilution method; type: functional; procedure, shortened: as §1
[10] = tested on: Pseudomonas aeruginosa; assay: Antibacterial activity against Pseudomonas aeruginosa M22152 after 14 to 16 hrs by broth dilution method; type: functional; procedure, shortened: as §1
[11] = tested on: Pseudomonas aeruginosa; assay: Antibacterial activity against Pseudomonas aeruginosa F66336 after 14 to 16 hrs by broth dilution method; type: functional
[12] = tested on: Escherichia coli; assay: Antibacterial activity against Escherichia coli N818 delta acrA mutant assessed as inhibition of AcrAB efflux pump after 14 to 16 hrs by broth dilution method; type: functional; procedure, shortened: as §1
[13] = tested on: Pseudomonas aeruginosa; assay: Antibacterial activity against Pseudomonas aeruginosa T6268 after 14 to 16 hrs by broth dilution method; type: functional
[14] = tested on: Pseudomonas aeruginosa; assay: Antibacterial activity against Pseudomonas aeruginosa M37310 after 14 to 16 hrs by broth dilution method; type: functional
[15] = tested on: Staphylococcus aureus; assay: Antibacterial activity against Staphylococcus aureus ATCC 3556 after 14 to 16 hrs by broth dilution method; type: functional
[16] = tested on: Staphylococcus aureus; assay: Antibacterial activity against Staphylococcus aureus N315 after 14 to 16 hrs by broth dilution method; type: functional; procedure, shortened: as §1
[17] = tested on: Salmonella typhimurium; assay: Antibacterial activity against Salmonella enterica serovar Typhimurium LT2 after 14 to 16 hrs by broth dilution method; type: functional, Salmonella enterica subsp. enterica serovar Typhimurium
[18] = tested on: Pseudomonas aeruginosa; assay: Antibacterial activity against Pseudomonas aeruginosa PAO1 assessed as inhibition of bacterial population at 64 ug/ml after 48 hrs; type: functional, organism-based
Procedure, shortened: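 Population analysis: overnight 37°C cultures adjusted to 1 x 10^8 to 5 x 10^8 CFU/ml, diluted, 100 µl spread on LB plates with twofold serial dilutions of antibiotic with or without 1 mM spermine, plus LB alone; colonies counted after 48 h at 37°C; triplicate experiments.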

[19] = tested on: Pseudomonas aeruginosa; assay: Antibacterial activity against Pseudomonas aeruginosa T5177 after 14 to 16 hrs by broth dilution method; type: functional; procedure, shortened: as §1
[20] = tested on: Escherichia coli; assay: Antibacterial activity against Escherichia coli W4573 assessed as inhibition of AcrAB efflux pump after 14 to 16 hrs by broth dilution method; type: functional
[21] = tested on: Escherichia coli; assay: Antibacterial activity against Escherichia coli K10 after 14 to 16 hrs by broth dilution method; type: functional
[22] = tested on: Escherichia coli; assay: Antibacterial activity against Escherichia coli K12 after 14 to 16 hrs by broth dilution method; type: functional
[23] = tested on: Pseudomonas aeruginosa; assay: Antibacterial activity against streptomycin and gentamycin-resistant Pseudomonas aeruginosa DK101 containing oprD mutant after 14 to 16 hrs by broth dilution method; type: functional; procedure, shortened: as §1
[24] = tested on: Pseudomonas aeruginosa; assay: Antibacterial activity against Pseudomonas aeruginosa M38100B after 14 to 16 hrs by broth dilution method; type: functional
[25] = tested on: Pseudomonas aeruginosa; assay: Antibacterial activity against Pseudomonas aeruginosa H4563 after 14 to 16 hrs by broth dilution method; type: functional
[26] = tested on: Pseudomonas aeruginosa; assay: Antibacterial activity against Pseudomonas aeruginosa PAO1 after 14 to 16 hrs by broth dilution method; type: functional
[27] = tested on: Staphylococcus aureus; assay: Antibacterial activity against Staphylococcus aureus N315 at 20 ug/ml after 12 hrs by time kill assay; type: functional, organism-based
Procedure, shortened: (§2)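 Time-kill: overnight MH broth cultures were diluted in saline to OD600 0.08–0.12, and 1 x 10^5 to 5 x 10^5 CFU went into 1 ml MH broth with or without antibiotic and/or 1 mM spermine. Static incubation at 37°C. Timed 100 µl aliquots were plated on LB neat or after 10-fold dilutions, and colonies counted after 18–24 h at 37°C.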

[28] = tested on: Staphylococcus aureus; assay: Antibacterial activity against Staphylococcus aureus Mu50 assessed as inhibition of bacterial population at 128 ug/ml after 48 hrs; type: functional, organism-based
[29] = tested on: Staphylococcus aureus; assay: Antibacterial activity against Staphylococcus aureus Mu50 at 20 ug/ml after 12 hrs by time kill assay; type: functional, organism-based; procedure, shortened: as §2
[30] = tested on: Staphylococcus aureus; assay: Antibacterial activity against Staphylococcus aureus Mu50 assessed as inhibition of bacterial population at greater than 512 ug/ml after 48 hrs; type: functional, organism-based

Q: How did the MIC [1] turn out when `CC1(C)S[C@@H]2[C@H](NC(=O)C(C(=O)O)c3ccccc3)C(=O)N2[C@H]1C(=O)O` (stereo partly specified) [CARBENICILLIN] was run?
A: 64 µg/mL (≈ 169 µM)

Q: What about the MIC [2] of the same compound?
A: 256 µg/mL (≈ 677 µM)

Q: And the MIC [3]?
A: > 1020 µg/mL

Q: And the MIC [4]?
A: ≥ 512 µg/mL

Q: And the MIC [5]?
A: 16 µg/mL (≈ 42.3 µM)

Q: And the MIC [6]?
A: 64 µg/mL (≈ 169 µM)

Q: What about the MIC [7] of the same compound?
A: 256 µg/mL (≈ 677 µM)

Q: What about the MIC [8] of the same compound?
A: 16 µg/mL (≈ 42.3 µM)

Q: What about the MIC [9] of the same compound?
A: 4 µg/mL (≈ 10.6 µM)

Q: What about the MIC [10] of the same compound?
A: > 1020 µg/mL

Q: And the MIC [11]?
A: 256 µg/mL (≈ 677 µM)

Q: And the MIC [12]?
A: 2 µg/mL (≈ 5.29 µM)

Q: What about the MIC [13] of the same compound?
A: 16 µg/mL (≈ 42.3 µM)

Q: And the MIC [14]?
A: 1020 µg/mL (≈ 2710 µM)

Q: And the MIC [15]?
A: 1 µg/mL (≈ 2.64 µM)

Q: And the MIC [16]?
A: 32 µg/mL (≈ 84.6 µM)

Q: And the MIC [17]?
A: 8 µg/mL (≈ 21.1 µM)

Q: What about the Activity [18] of the same compound?
A: Active

Q: And the MIC [19]?
A: > 1020 µg/mL

Q: What about the MIC [20] of the same compound?
A: 16 µg/mL (≈ 42.3 µM)

Q: What about the MIC [21] of the same compound?
A: 32 µg/mL (≈ 84.6 µM)

Q: What about the MIC [22] of the same compound?
A: 16 µg/mL (≈ 42.3 µM)

Q: And the MIC [23]?
A: 64 µg/mL (≈ 169 µM)

Q: And the MIC [24]?
A: 1020 µg/mL (≈ 2710 µM)

Q: What about the MIC [25] of the same compound?
A: > 1020 µg/mL

Q: And the MIC [26]?
A: 64 µg/mL (≈ 169 µM)

Q: What does the source list for `Cc1onc(-c2ccccc2)c1C(=O)N[C@@H]1C(=O)N2[C@@H]1SC(C)(C)[C@@H]2C(=O)O` [OXACILLIN]?
A: MIC [4]: 512 µg/mL (≈ 1280 µM); MIC [5]: 512 µg/mL (≈ 1280 µM); Activity [27]: inactive; Activity [28]: inactive; MIC [15]: 0.12 µg/mL (≈ 0.299 µM); MIC [16]: 16 µg/mL (≈ 39.9 µM); MIC [17]: 256 µg/mL (≈ 638 µM); MIC [22]: 512 µg/mL (≈ 1280 µM); Activity [29]: inactive; Activity [30]: Active

Reference: ChEMBL document CHEMBL1145495, “Polyamine effects on antibiotic susceptibility in bacteria” (2007)
